In ChEMBL document CHEMBL1154252, “Nitric oxide scavenging lignans from Vitex negundo seeds” (J Nat Prod, 2009):

Key:
RAW264.7 [1] = assay: Antiinflammatory activity against mouse RAW264.7 cells assessed as inhibition of LPS-induced nitric oxide production at 1 uM after 24 hrs by Griess reagent method; type: functional; conditions: RAW264.7, 24 h
In short: (§1)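 RAW 264.7 macrophages seeded at 10^5 cells/well, co-incubated with compound and LPS (1 µg/mL) for 24 h. Nitrite in supernatant measured by Griess reagent: supernatant mixed in turn with 1% sulfanilamide and 0.1% naphthylethylenediamine in 2.5% phosphoric acid, absorbance read at 548 nm. n = 4, mean ± SD; L-nitroarginine as positive control, LPS alone as negative control.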

RAW264.7 [2] = assay: Antiinflammatory activity against mouse RAW264.7 cells assessed as inhibition of LPS-induced nitric oxide production after 24 hrs by Griess reagent method; type: functional, cell-based; conditions: RAW264.7, 24 h; in short: as §1
RAW264.7 [3] = assay: Cytotoxicity against LPS-stimulated mouse RAW264.7 cells up to 1 uM after 24 hrs by MTT assay; type: cell-based; conditions: raw264.7, 24 h
In short: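 After supernatant removal for Griess assay, LPS-treated RAW 264.7 cells given fresh medium with 2 mg/mL MTT. Incubated 3 h at 37 °C, 5% CO2. Formazan dissolved in DMSO and absorbance measured at 570 nm.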

Row | Structure (SMILES) | inhibition at 1 µM (RAW264.7 [1]) [%] | IC50 (RAW264.7 [2]) [nM] | Activity (RAW264.7 [3])
1 | COc1cc(-c2cc(C=O)c(O)c3cc(OC)c(O)cc23)ccc1O [VITEXDOIN E] | 84.2 | 150 | Non-toxic
2 | COc1cc(-c2cc(C=O)cc3cc(OC)c(O)cc23)ccc1O [VITROFOLAL E] | 63.2 | 500 | –
3 | COc1cc(-c2c3c(cc4cc(OC)c(O)cc24)CNC3=O)ccc1O [VITEDOAMINE B] | 56.2 | 870 | Non-toxic
4 | N=C(NCCC[C@H](N)C(=O)O)N[N+](=O)[O-] [NITROARGININE] | 2.53 | 43600 | –
5 | COc1cc(-c2c3c(cc4cc(OC)c(O)cc24)C(=O)NC3)ccc1O [VITEDOAMINE A] | 43.3 | 1530 | Non-toxic
6 | COc1cc([C@H]2c3cc(O)c(O)cc3C=C(C=O)[C@@H]2CO)ccc1O [VITEXDOIN A] | 67 | 380 | Non-toxic
7 | COc1cc(-c2cc(C=O)cc3ccc(O)c(OC)c23)ccc1O [VITEXDOIN B] | 80.8 | 200 | Non-toxic
8 | COc1cc(-c2c(C=O)ccc3cc(OC)c(O)cc23)ccc1O [VITEXDOIN C] | 61.7 | 570 | Non-toxic
9 | COc1cc([C@H]2c3cc(O)c(OC)cc3C=C(C=O)[C@@H]2CO)ccc1O | 34.4 | 3540 | Non-toxic
10 | COc1cc(-c2c(C=O)c(O)cc3cc(OC)c(O)cc23)ccc1O [VITEXDOIN D] | 91.1 | 130 | Non-toxic
11 | COc1cc(-c2c(O)c(C=O)cc3cc(OC)c(O)cc23)ccc1O [VITROFOLAL F] | 95.8 | 110 | Non-toxic
